≈ marks a conversion by molar mass, not a printed value. Calls of active or inactive are those of the source. The calls are words filed in the database; no cut-off is given here.
Experiments:
[1] = test system: Clostridium perfringens; test: Antibacterial activity against Clostridium perfringens ATCC 13124 after 24 hrs by ten-fold serial dilution method; format: functional; settings: ATCC 13124, 24 h
Summary of the method: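 Grown in Fluid Thioglycollate Broth and incubated 24 h at 37 °C. Growth was checked by eye after incubation. MIC was taken as the lowest concentration, in μg/mL, that prevented visible growth.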

[2] = test system: Candida albicans; test: Antifungal activity against Candida albicans; format: functional, organism-based
[3] = test system: Bacteroides fragilis; test: Antibacterial activity against Bacteroides fragilis ATCC 23745 after 24 hrs by ten-fold serial dilution method; format: functional; settings: ATCC 23745, 24 h
Summary of the method: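 Grown in Fluid Thioglycollate Broth and incubated 24 h at 37 °C. Growth was read by eye, and the MIC (µg/mL) is the lowest concentration that prevented visible growth.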

[4] = test system: Tritrichomonas foetus; test: Antibacterial activity against Tritrichomonas foetus 1002-96-27 after 48 hrs by ten-fold serial dilution method; format: functional; settings: 1002-96-27, 48 h
Summary of the method: (§1)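 Trichomonads were cultured in Diamond medium with 5% serum and incubated 48 h at 37 °C. Cultures were examined microscopically for motile cells, and the MIC (µg/mL) is the lowest concentration giving no motile organisms.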

[5] = test system: Trichomonas vaginalis; test: Antibacterial activity against Trichomonas vaginalis ATCC 30001 after 48 hrs by ten-fold serial dilution method; format: functional; settings: ATCC 30001, 48 h; summary of the method: as §1
[6] = test system: Neisseria gonorrhoeae; test: Antibacterial activity against Neisseria gonorrhoeae ATCC 19424 after 48 hrs by ten-fold serial dilution method; format: functional; settings: ATCC 19424, 48 h
Summary of the method: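 Tested on chocolate agar made from GC agar base with hemoglobin and Supplement C, incubated 48 h at 37 °C. Plates were checked visually, and the MIC (µg/mL) is the lowest concentration with no visible growth.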

[7] = test system: Pentatrichomonas hominis; test: Antibacterial activity against Pentatrichomonas hominis ATCC 30000 after 48 hrs by ten-fold serial dilution method; format: functional; settings: ATCC 30000, 48 h; summary of the method: as §1

| SMILES | MIC [1] [µg/mL] | Activity [2] | MIC [3] [µg/mL] | MIC [4] [µg/mL] | MIC [5] [µg/mL] | MIC [6] [µg/mL] | MIC [7] [µg/mL] |
| --- | --- | --- | --- | --- | --- | --- | --- |
| Cn1c([N+](=O)[O-])cnc1S(=O)(=O)CCCCC(=O)O | > 100 | inactive | 100 (≈ 343 µM) | > 100 | 100 (≈ 343 µM) | 100 (≈ 343 µM) | 100 (≈ 343 µM) |
| Cn1c([N+](=O)[O-])cnc1SCCC(=O)O | 10 (≈ 43.2 µM) | inactive | 10 (≈ 43.2 µM) | 10 (≈ 43.2 µM) | 10 (≈ 43.2 µM) | 10 (≈ 43.2 µM) | 10 (≈ 43.2 µM) |
| Cn1c([N+](=O)[O-])cnc1SCCCCCCCOc1ccccc1[N+](=O)[O-] | > 100 | inactive | > 100 | 100 (≈ 254 µM) | 100 (≈ 254 µM) | > 100 | 100 (≈ 254 µM) |
| Cn1c([N+](=O)[O-])cnc1[S+]([O-])CCC(=O)O (centres undefined) | 100 (≈ 404 µM) | inactive | 10 (≈ 40.4 µM) | 10 (≈ 40.4 µM) | 10 (≈ 40.4 µM) | > 100 | 10 (≈ 40.4 µM) |
| Br.Cn1ccnc1SCCCCCCCCCCC(=O)O | > 100 | inactive | > 100 | > 100 | > 100 | > 100 | > 100 |
| Cn1c([N+](=O)[O-])cnc1SCCCCCCCCC(=O)O | 10 (≈ 31.7 µM) | inactive | 10 (≈ 31.7 µM) | 10 (≈ 31.7 µM) | 10 (≈ 31.7 µM) | 0.1 (≈ 0.317 µM) | 10 (≈ 31.7 µM) |
| Cn1c([N+](=O)[O-])cnc1SCCCCCCCC(=O)O | 0.1 (≈ 0.332 µM) | inactive | 10 (≈ 33.2 µM) | 1 (≈ 3.32 µM) | 1 (≈ 3.32 µM) | 0.1 (≈ 0.332 µM) | 1 (≈ 3.32 µM) |

Reference: ChEMBL document CHEMBL3272259, “Nitroimidazoles with antibacterial activity against Neisseria gonorrhoeae” (1977)
